# MrgX1 antagonist – antagonists of human MrgX1 receptor. MRGX1-HEK293 calcium flux, Fluo-4, BAM8-22 antagonism; stronger effect = lower value. AID 588676. 1.3% of 310,000 active. B-score at 10 µM. Q96LB2;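 active = calcium-response B-score plate-corrected more than 3 library SD below zero, starting fluorescence within 5 deviations, no agonist response on first addition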;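 also: peak minus trough fluorescence over baseline after final BAM8-22 challenge near maximal dose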
# MrgX1 agonist – agonists of human MrgX1 receptor; Q96LB2; MrgX1-HEK293 cells, Fluo-4 calcium fluorescence, agonist mode; stronger effect = higher value; B-score at 10 µM; 0.44% of 310,000 active;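 active = calcium response B-score plate-corrected fluorescence ratio at least 3 library SD, with starting fluorescence B-score inside 5 SD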
#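 Assay system: stable human MrgX1 HEK293 cell line. Quantity: 15,000 cells per well. Schedule: cells plated overnight, dye loaded 0.5 h 37 °C, 0.5 h room temperature. Detection: Fluo-4 NW calcium-flux fluorescence, kinetic read. Read-out basis: peak-minus-minimum fluorescence over baseline, converted to B scores. Control set: positive and negative control wells on each plate.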
# MrgX1 PAM – human MrgX1 positive allosteric modulation, primary screen | MrgX1-HEK293, Fluo-4 calcium flux, FDSS; stronger effect = higher value | 0.63% of 310,000 active | Q96LB2 | B-score at 10 µM;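 active = plate-corrected calcium response at least 3 library SD above typical, normal starting fluorescence, not activating the receptor alone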;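 also: compound read alongside a low EC10 to EC30 dose of BAM8-22 agonist; peak minus trough fluorescence over baseline measured at the second addition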
# PHOSPHO1 inh – blocks human PHOSPHO1 phosphatase activity | Q8TCT1 | recombinant PHOSPHO1, absorbance phosphatase assay | inhibition, % at 13.3 µM | 1.1% of 290,000 active | AID 1565; in the data active = inhibition above about 60%
# Target sequence (Q8TCT1 whole entry, looked up): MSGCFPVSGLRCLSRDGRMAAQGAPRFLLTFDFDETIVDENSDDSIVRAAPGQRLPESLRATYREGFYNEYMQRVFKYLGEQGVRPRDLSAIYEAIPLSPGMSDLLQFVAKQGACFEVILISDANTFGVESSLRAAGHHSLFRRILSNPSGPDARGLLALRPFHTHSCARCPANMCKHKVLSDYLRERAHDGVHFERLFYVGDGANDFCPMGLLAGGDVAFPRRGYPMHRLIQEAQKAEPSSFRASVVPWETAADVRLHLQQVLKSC
# RGS4 block – human RGS4 inhibition. P49798. HEK293 M3R/RGS4 inducible, Fluo-4 calcium flux; stronger effect = higher value; triggered by carbachol at its EC20. B-score at 10 µM. 0.45% of 310,000 active. AID 463165;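 active = B-score, a plate-corrected calcium signal, over three deviations above library mean, with baseline fluorescence within five deviations of library mean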;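 also: RGS4 expression induced by doxycycline in cells with stable M3 receptor; B-score is computed from the integrated fluorescence ratio over baseline after carbachol; higher B-score means a larger calcium signal and so more RGS4 inhibition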
# Target sequence (P49798 whole entry, looked up): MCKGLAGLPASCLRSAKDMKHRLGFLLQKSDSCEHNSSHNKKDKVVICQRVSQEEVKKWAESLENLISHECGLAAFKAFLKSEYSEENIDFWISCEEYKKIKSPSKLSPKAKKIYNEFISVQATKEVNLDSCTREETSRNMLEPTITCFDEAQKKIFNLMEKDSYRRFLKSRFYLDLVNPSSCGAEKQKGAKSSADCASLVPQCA
# RGS4 act – potentiators or activators of RGS4; HEK293 M3R/inducible RGS4, carbachol calcium flux Fluo4; stronger effect = lower value; B-score at 10 µM; 0.92% of 310,000 active; AID 463111;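 active = B-score of the integrated calcium signal more than 4 SD below the library mean, with starting fluorescence not abnormally high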;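 also: negative B-score means reduced calcium response which marks RGS4 activation or potentiation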
#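 Material: Inducible-RGS4 HEK293 cells carrying M3 receptor; also added: carbachol at ECmax as muscarinic agonist stimulus; incubation: compound preincubation 20 min at room temperature before agonist; signal: Fluo4-AM (2 µM) calcium-flux fluorescence, kinetic read; measure: integrated calcium ratio converted to B score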
# Active calls of the source: *; i = inactive; / = no result given. The list is not random: actives were taken first. Their share in the collection is about 4.5%.
SMILES,MrgX1 antagonist,MrgX1 agonist,MrgX1 PAM,PHOSPHO1 inh,RGS4 block,RGS4 act
Brc1ccc(-c2csc(NNC3=NCCCCC3)n2)cc1,i,i,i,88.3*,i,i
O=C(NCc1cccnc1)c1ccc(COc2ccccc2Br)cc1,i,i,i,33.9,i,i
COCCn1c(C)cc(C(=O)CSc2nc3ccccc3o2)c1C,i,i,i,97.8*,i,i
COc1ccc(C(=O)Nc2ccc(NC(=O)C3CC3)nc2)cc1,i,i,i,11.0,i,i
COc1ccc(OC)c(CCNC(=O)c2ccc3c(=O)[nH]c4c(C(=O)NC(C)C)sc(=S)n4c3c2)c1,-8.04*,i,i,36.8,i,-8.75*
Cc1ccc(-n2nnnc2-c2cccs2)cc1[N+](=O)[O-],i,i,i,/,i,-7.41*
NC(=O)N1c2ccccc2C=Cc2ccccc21,i,i,i,1.1,i,i
CCOC(=O)c1sc(NC(=O)Cc2ccc(C)cc2)nc1C,i,i,i,61.8*,i,i
Oc1ccc2ccccc2c1/C=N/Nc1ccccc1,i,i,i,0.3,i,i
CC(O)(C#CCN1CCCCC1)c1ccccc1 (stereo not drawn),i,i,i,-50.8,i,i
Cc1cccc(C(=O)NC(=S)NCc2ccccc2)c1,i,i,i,/,i,i
Cc1ccc(/C(=N\O)c2oc3c(C)c4oc(=O)cc(C)c4cc3c2C)cc1,i,i,10.2*,-5.8,i,-8.08*
CCOC(=O)C1(CCOc2ccccc2)CCN(Cc2ccc(COC)o2)CC1,i,32.5*,i,23.9,i,i
Cc1cc(C(=O)NNc2ccc(C(C)C)cc2)n(C(C)(C)C)n1,i,i,i,17.7,i,i
O=C1NC(=O)/C(=C\c2ccccc2OCc2ccccc2)S1,i,i,i,32.5,i,i
CCCCC(CC)CNC(=O)C(Cc1ccccc1)NS(=O)(=O)c1ccc2c(c1)CCC(=O)N2 (stereo not drawn),i,i,i,-10.0,i,i
CC[C@]1(c2ccccc2)C(=O)N(C(=O)OC)N1C(=O)OC,i,i,i,4.7,i,i
COc1ccc(N2CSC3=C(C#N)C(c4cccc(OC)c4OC)CC(=O)N3C2)cc1 (stereo not drawn),i,i,i,83.3*,i,i
COc1ccc2nc(C)cc(SCC(=O)N/N=C/c3cccc4ccccc34)c2c1,i,i,i,32.6,i,i
CCOc1ccc(N=c2scc(-c3ccccc3)n2CCO)cc1,i,i,i,97.6*,i,i
CN(C)S(=O)(=O)c1cccc(NC(=O)c2sccc2-c2ccccc2)c1,i,i,i,14.7,i,i
CC(=O)C1C(c2ccc([N+](=O)[O-])cc2)c2c(noc2C)CC1(C)O (stereo not drawn),i,i,i,32.7,i,-8.54*
CC1CCN(C(=O)CSc2nncn2-c2ccccn2)CC1,i,i,i,73.8*,i,i
CC(=O)Nc1ccc2[nH]c3ccccc3c2c1,i,i,i,11.1,i,i
CCN(CC)S(=O)(=O)c1cc(C)ccc1SC,i,i,i,-17.8,i,i
SMILES,MrgX1 antagonist,MrgX1 agonist,MrgX1 PAM,PHOSPHO1 inh,RGS4 block,RGS4 act
Cc1nn(-c2cc(C(F)(F)F)ccc2Cl)c2nc(C(Cl)(Cl)Cl)[nH]c(=O)c12,i,42.6*,i,-8.5,i,i
S=c1[nH]nc(-c2cccnc2)n1/N=C/C=C/c1ccccc1,i,i,i,67.4*,i,i
Cc1ccc(S(=O)(=O)NC(C(=O)Oc2cc3oc(=O)cc(C)c3cc2Cl)C(C)C)cc1 (stereo not drawn),i,i,i,-3.4,i,i
Cc1cc(/C=C2/C(=N)N3C(=NC2=O)SN=C3S(C)(=O)=O)c(C)n1-c1ccc(F)cc1,i,i,18.3*,-35.6,i,i
COc1cccc(CN2CCN(Cc3nc(C(C)C)cs3)CC2CCO)c1 (stereo not drawn),i,i,i,-10.2,i,i
C=CCN1C=CC=C/C1=C1\SC(=S)N(C)C1=O,i,i,i,4.4,i,-8.33*

# Assay outcomes: PubChem, several laboratories
